Common to all, as to type: functional
Assay [1] has as its system Haemophilus influenzae. Put plainly: Antimicrobial activity against Haemophilus influenzae clinical isolates assessed as resistant isolates by broth dilution method. (In general: In broth dilution the organism is exposed to a series of concentrations in liquid medium.)
The test system of assay [2] is Streptococcus pyogenes. Description: Antimicrobial activity against Streptococcus pyogenes clinical isolates assessed as resistant isolates by broth dilution method. Summed up: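 S. pyogenes clinical isolates were held at −70°C in duplicate and revived by the hot-loop touching method. MICs were obtained by the CLSI broth microdilution procedure active in the year of study. Resistance was interpreted according to CLSI M100-S19.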

In assay [3] the test system is Streptococcus pneumoniae. Description: Antimicrobial activity against Streptococcus pneumoniae clinical isolates assessed as susceptible isolates by PK/PD technique.
In assay [4] the test system is Haemophilus influenzae. Put plainly: Antimicrobial activity against Haemophilus influenzae clinical isolates assessed as susceptible isolates by broth dilution method.
For assay [5], the system named is Streptococcus pyogenes. Description: Antimicrobial activity against Streptococcus pyogenes clinical isolates assessed as susceptible isolates by broth dilution method. Summed up:
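S. pyogenes clinical isolates held at −70°C in duplicate and recovered by hot-loop touching. MICs by the CLSI broth microdilution method in force in the study year, interpreted per CLSI M100-S19.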

In assay [6] the test system is Streptococcus pyogenes. Description: Antimicrobial activity against Streptococcus pyogenes clinical isolates by broth dilution method.
For assay [7], the system named is Streptococcus pneumoniae. Put plainly: Antimicrobial activity against Streptococcus pneumoniae clinical isolates by broth dilution method.
For assay [8], the system named is Haemophilus influenzae. Description: Antimicrobial activity against Haemophilus influenzae clinical isolates assessed as susceptible isolates by PK/PD technique.
In assay [9] the test system is Haemophilus influenzae. Description: Antimicrobial activity against Haemophilus influenzae clinical isolates by broth dilution method.
The test system of assay [10] is Streptococcus pneumoniae. Description: Antimicrobial activity against Streptococcus pneumoniae clinical isolates assessed as resistant isolates by broth dilution method.
In assay [11] the test system is Streptococcus pneumoniae. Put plainly: Antimicrobial activity against Streptococcus pneumoniae clinical isolates assessed as susceptible isolates by broth dilution method. In outline:
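Isolates kept frozen at −70°C in duplicate and revived by hot-loop touching. MICs by the CLSI broth microdilution method active in the year of study, with S. pneumoniae ATCC 49619 as control. Categories assigned with CLSI M100-S19 breakpoints.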

Each structure is given as a SMILES string. Values after ≈ are worked out from the molar mass of the structure shown.

As for `CC1(C)S[C@@H]2[C@H](NC(=O)[C@H](N)c3ccccc3)C(=O)N2[C@H]1C(=O)O` [AMPICILLIN], the Activity stood at 13.3% with Haemophilus influenzae [1]; 0% in the assay on Streptococcus pyogenes [2]; 93.4% with Streptococcus pneumoniae [3]; 83.9% in the assay with Haemophilus influenzae [4]; 100% with Streptococcus pyogenes [5]; 86.7% in the assay with Haemophilus influenzae [8]. The figures for the MIC50 with Streptococcus pyogenes [6], in the assay on Streptococcus pneumoniae [7] and in the assay with Haemophilus influenzae [9] were not above 0.015 µg/mL, not above 0.015 µg/mL and 0.12 µg/mL (≈ 0.343 µM), respectively. Also, the MIC90 in the assay on Streptococcus pyogenes [6] was not above 0.015 µg/mL; in the assay on Streptococcus pneumoniae [7], 2 µg/mL (≈ 5.72 µM); against Haemophilus influenzae [9], 4 µg/mL (≈ 11.4 µM).

For `CC[C@H]1OC(=O)[C@H](C)[C@@H](O[C@H]2C[C@@](C)(OC)[C@@H](O)[C@H](C)O2)[C@H](C)[C@@H](O[C@@H]2O[C@H](C)C[C@H](N(C)C)[C@H]2O)[C@](C)(O)C[C@@H](C)CN(C)[C@H](C)[C@@H](O)[C@]1(C)O` [AZITHROMYCIN], the Activity in the assay on Haemophilus influenzae [1] is on record as 0%; with Streptococcus pyogenes [2], 11.6%; in the assay with Streptococcus pneumoniae [3], 74.3%; with Haemophilus influenzae [4] it was 100%; with Streptococcus pyogenes [5] it was 81.1%; with Streptococcus pneumoniae [10] it was 20.8%. In addition, the values for the Activity in the assay with Streptococcus pneumoniae [11] and with Haemophilus influenzae [8] were 77.6% and 23.8%, respectively. Besides, the MIC50 in the assay on Streptococcus pyogenes [6] is not above 0.015 µg/mL; against Streptococcus pneumoniae [7], not above 0.015 µg/mL; in the assay on Haemophilus influenzae [9], 0.25 µg/mL (≈ 0.334 µM). In addition, the figures for the MIC90 against Streptococcus pyogenes [6], in the assay with Streptococcus pneumoniae [7] and in the assay on Haemophilus influenzae [9] were 2 µg/mL (≈ 2.67 µM), not below 128 µg/mL and 1 µg/mL (≈ 1.34 µM), respectively.

For `N[C@@H](C(=O)N[C@@H]1C(=O)N2C(C(=O)O)=C(Cl)CS[C@H]12)c1ccccc1` [CEFACLOR ANHYDROUS], the Activity in the assay with Haemophilus influenzae [1] worked out at 0%; in the assay with Streptococcus pneumoniae [3] it was 75.9%; in the assay with Haemophilus influenzae [4], 97.8%; in the assay on Streptococcus pneumoniae [10], 19%; in the assay with Streptococcus pneumoniae [11], 79.1%; in the assay on Haemophilus influenzae [8], 25.8%. Besides, the MIC50 against Streptococcus pyogenes [6] came out at 0.03 µg/mL (≈ 0.0816 µM); against Streptococcus pneumoniae [7], 0.125 µg/mL (≈ 0.34 µM); in the assay on Haemophilus influenzae [9], 1 µg/mL (≈ 2.72 µM). The MIC90 with Streptococcus pyogenes [6] is less than 0.06 µg/mL; with Streptococcus pneumoniae [7], 16 µg/mL (≈ 43.5 µM); with Haemophilus influenzae [9], 4 µg/mL (≈ 10.9 µM).

Regarding `CO/N=C(\C(=O)N[C@@H]1C(=O)N2C(C(=O)O)=C(COC(C)=O)CS[C@H]12)c1csc(N)n1` [CEFOTAXIME], the Activity with Haemophilus influenzae [1] worked out at 0.1%; with Streptococcus pyogenes [2], 0%; in the assay on Streptococcus pneumoniae [3], 99.6%; in the assay on Haemophilus influenzae [4], 99.9%; in the assay on Streptococcus pyogenes [5] it was 100%; in the assay with Streptococcus pneumoniae [10], 0.2%. Besides, the Activity in the assay with Streptococcus pneumoniae [11] was 99.6%; in the assay on Haemophilus influenzae [8], 99.9%. Moreover, the MIC50 against Streptococcus pyogenes [6], against Streptococcus pneumoniae [7] and in the assay with Haemophilus influenzae [9] was not above 0.015 µg/mL each time. Besides, the results for the MIC90 in the assay on Streptococcus pyogenes [6], against Streptococcus pneumoniae [7] and with Haemophilus influenzae [9] were not above 0.015 µg/mL, 0.25 µg/mL (≈ 0.549 µM) and not above 0.015 µg/mL, respectively.

Regarding `CC[C@H]1OC(=O)[C@H](C)[C@@H](O[C@H]2C[C@@](C)(OC)[C@@H](O)[C@H](C)O2)[C@H](C)[C@@H](O[C@@H]2O[C@H](C)C[C@H](N(C)C)[C@H]2O)[C@](C)(O)C[C@@H](C)C(=O)[C@H](C)[C@@H](O)[C@]1(C)O` [ERYTHROMYCIN], the Activity in the assay on Streptococcus pyogenes [2] is 19%; in the assay with Streptococcus pneumoniae [3], 78.9%; in the assay on Streptococcus pyogenes [5] it was 80.6%; in the assay on Streptococcus pneumoniae [10] it was 21.1%; in the assay with Streptococcus pneumoniae [11] it was 78.9%; with Haemophilus influenzae [8], 32.5%. Besides, the MIC50 against Streptococcus pyogenes [6] was not above 0.015 µg/mL; with Streptococcus pneumoniae [7] it was not above 0.015 µg/mL; against Haemophilus influenzae [9] it was 1 µg/mL (≈ 1.36 µM). In addition, the MIC90 in the assay on Streptococcus pyogenes [6] is 2 µg/mL (≈ 2.73 µM); against Streptococcus pneumoniae [7], not below 128 µg/mL; against Haemophilus influenzae [9] it was 4 µg/mL (≈ 5.45 µM).

The values are drawn from ChEMBL document CHEMBL1275244, “Antimicrobial resistance among respiratory pathogens in Spain: latest data and changes over 11 years (1996-1997 to 2006-2007)” (2010).
